# Legend:
# [1] = biological target: T1, Alpha-1D adrenergic receptor (Rattus norvegicus, UniProt P23944); assay: Vasorelaxation of phenylephrine-stimulated Wistar rat aorta contraction; type: functional, tissue-based
# T1 sequence (P23944 whole entry): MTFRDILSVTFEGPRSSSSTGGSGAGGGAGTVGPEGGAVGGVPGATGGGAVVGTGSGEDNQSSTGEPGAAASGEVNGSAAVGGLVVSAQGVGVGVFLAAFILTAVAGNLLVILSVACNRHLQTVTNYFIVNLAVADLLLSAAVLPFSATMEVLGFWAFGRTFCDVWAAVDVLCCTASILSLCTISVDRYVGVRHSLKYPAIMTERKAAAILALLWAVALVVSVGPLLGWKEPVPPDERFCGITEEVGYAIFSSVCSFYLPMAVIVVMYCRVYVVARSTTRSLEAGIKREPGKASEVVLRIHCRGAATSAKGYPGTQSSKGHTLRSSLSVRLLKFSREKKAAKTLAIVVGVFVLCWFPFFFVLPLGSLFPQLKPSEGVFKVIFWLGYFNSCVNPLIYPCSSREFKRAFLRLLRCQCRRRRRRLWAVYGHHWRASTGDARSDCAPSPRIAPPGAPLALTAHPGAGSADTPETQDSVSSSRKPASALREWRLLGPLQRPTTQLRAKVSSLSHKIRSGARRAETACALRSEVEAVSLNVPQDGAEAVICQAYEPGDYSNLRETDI
# Procedure, shortened: (§1)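 Isolated rat aorta rings equilibrated 1 h at 2 g resting tension in Krebs solution, changed periodically. Contracted with 10^-5 M phenylephrine; at steady maximal contraction compounds added progressively over 30 min up to 10^-5 M or 10^-4 M. Responses read after 30 min as % relaxation of PE contraction; EC50 calculated when relaxation exceeded 60%.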
# [2] = biological target: T2, Alpha-1D adrenergic receptor (Rattus norvegicus) (UniProt P23944); assay: Inhibition of phenylephrine-stimulated Wistar rat aorta contraction at 10 uM; type: functional, tissue-based; set-up: scale not given: the % may be the effect or the level left; procedure, shortened: as §1
# T2 sequence (whole entry): T1 sequence (P23944 whole entry)
# [3] = biological target: T3, Alpha-1A adrenergic receptor (Rattus norvegicus) (UniProt P43140); assay: Inhibition of noradrenaline-stimulated Wistar rat vas deferens contraction at 1 uM; type: functional
# T3 sequence (whole entry): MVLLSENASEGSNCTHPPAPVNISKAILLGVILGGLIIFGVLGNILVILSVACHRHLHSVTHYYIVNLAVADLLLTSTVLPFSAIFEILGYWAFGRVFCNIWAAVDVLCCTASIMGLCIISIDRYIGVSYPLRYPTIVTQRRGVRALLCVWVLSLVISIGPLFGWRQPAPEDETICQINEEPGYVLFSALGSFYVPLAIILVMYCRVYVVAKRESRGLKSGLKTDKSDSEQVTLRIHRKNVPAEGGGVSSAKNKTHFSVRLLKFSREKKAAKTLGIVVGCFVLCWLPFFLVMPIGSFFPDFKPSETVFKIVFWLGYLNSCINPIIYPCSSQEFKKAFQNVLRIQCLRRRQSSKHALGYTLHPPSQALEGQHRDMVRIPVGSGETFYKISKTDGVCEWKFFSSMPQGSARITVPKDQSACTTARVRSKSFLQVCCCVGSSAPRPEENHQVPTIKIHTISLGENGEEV
# Procedure, shortened: (§2)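 Wistar rat vas deferens cleaned of connective tissue, held in Krebs–Henseleit at 37 °C, 95% O2–5% CO2, 1 g resting tension. Control noradrenaline concentration–response curve obtained, tissue then equilibrated with a fixed compound concentration for at least 30 min before a second NA curve. Time-matched controls; responses as % of control maximum; means ± SE.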
# [4] = biological target: T4, Alpha-1A adrenergic receptor (Rattus norvegicus, UniProt P43140); assay: Vasorelaxation of noradrenaline-stimulated Wistar rat vas deferens contraction; type: functional, tissue-based; procedure, shortened: as §2
# T4 sequence (P43140 whole entry): T3 sequence (whole entry)
# [5] = biological target: T5, Alpha-1B adrenergic receptor (Rattus norvegicus) (UniProt P15823); assay: Affinity to Adrenergic alpha-1B receptor in Wistar rat spleen; type: tissue-based
# T5 sequence (whole entry): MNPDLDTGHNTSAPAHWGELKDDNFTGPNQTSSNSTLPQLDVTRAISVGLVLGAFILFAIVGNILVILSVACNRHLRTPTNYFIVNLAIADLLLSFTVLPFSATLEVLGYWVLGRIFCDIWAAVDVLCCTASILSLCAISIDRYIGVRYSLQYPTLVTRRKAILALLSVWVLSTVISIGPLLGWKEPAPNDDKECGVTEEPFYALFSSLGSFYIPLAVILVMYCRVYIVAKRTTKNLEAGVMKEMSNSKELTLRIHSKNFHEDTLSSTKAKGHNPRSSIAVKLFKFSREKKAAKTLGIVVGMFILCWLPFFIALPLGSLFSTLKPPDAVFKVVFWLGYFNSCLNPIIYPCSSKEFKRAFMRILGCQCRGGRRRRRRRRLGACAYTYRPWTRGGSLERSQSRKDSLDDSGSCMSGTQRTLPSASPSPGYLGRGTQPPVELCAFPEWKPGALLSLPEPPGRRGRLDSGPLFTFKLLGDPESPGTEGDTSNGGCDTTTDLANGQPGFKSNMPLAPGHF
# Procedure, shortened: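 Longitudinal rat spleen strips at 1 g tension in Krebs, 37 °C. After stabilisation, single 10^-4 M phenylephrine dose, washout, then PE dose–response curves on two separate strips, control and after 30 min incubation with compound. Values as % of the first PE response.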
# [6] = biological target: T3, Alpha-1A adrenergic receptor (Rattus norvegicus); assay: Inhibition of noradrenaline-stimulated Wistar rat vas deferens contraction at 10 uM; type: functional; procedure, shortened: as §2
# [7] = biological target: T2, Alpha-1D adrenergic receptor (Rattus norvegicus); assay: Affinity to Adrenergic Alpha-1D receptor in Wistar rat aorta; type: tissue-based
# Procedure, shortened: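 Rat aorta rings stabilised, then cumulative vasoconstrictor additions until plateau; contraction as % of control response. Protocol repeated after 30 min compound incubation.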
# [8] = biological target: T3, Alpha-1A adrenergic receptor (Rattus norvegicus); assay: Affinity to Adrenergic alpha-1A receptor in Wistar rat vas deferens; type: tissue-based; procedure, shortened: as §2
# [9] = biological target: T2, Alpha-1D adrenergic receptor (Rattus norvegicus); assay: Inhibition of phenylephrine-stimulated Wistar rat aorta contraction at 100 uM; type: functional, tissue-based; set-up: scale not given: the % may be the effect or the level left; procedure, shortened: as §1
Structure (SMILES),EC50 [1] [µM],Activity [2] [%],also measured
CCn1nc(Cc2ccc(Cl)cc2)c2ccccc2c1=O,1.3,,
COc1ccc(Cc2nn(-c3ccc(Br)cc3)c(=O)c3ccccc23)cc1OC,> 100,,
Oc1nnc(Cc2ccc3ccccc3c2)c2ccccc12,> 10,43.9,
CSc1ccc(Cc2nn(-c3ccc([N+](=O)[O-])cc3)c(=O)c3ccccc23)cc1,> 100,,
COc1ccc(CC(=O)c2ccccc2C(=O)N2CCCCC2)cc1OC,,30,
C=CCn1nc(Cc2ccc(SC)cc2)c2ccccc2c1=O,> 100,,
O=c1c2ccccc2c(Cc2ccc(Cl)cc2)nn1-c1ccccc1,> 100,,
CCCCn1nc(Cc2ccc(OC)c(OC)c2)c2ccccc2c1=O,5.4,,
Cn1nc(Cc2ccc(Cl)cc2)c2ccccc2c1=O,0.43,99.3,inhibition [3]: 61.5%; EC50 [4]: 0.81 µM; pD'2 [5]: 5.55; inhibition [6]: 95.4%; pD'2 [7]: 5.4; pD'2 [8]: 6.1
CSc1ccc(Cc2n[nH]c(=O)c3ccccc23)cc1,5.5,,
COc1ccc(CCc2cc(O)cc(OC)c2C(=O)O)cc1,,,Activity [9]: 34%
Oc1nnc(Cc2ccc3c(c2)OCO3)c2ccccc12,2.9,86.7,inhibition [3]: 24.3%; EC50 [4]: 3 µM; inhibition [6]: 78.8%; pD'2 [8]: 5.5
C=CCn1nc(Cc2ccc(OC)c(OC)c2)c2ccccc2c1=O,9.8,,
CSc1ccc(Cc2nn(-c3ccccc3)c(=O)c3ccccc23)cc1,> 100,,
Cn1nc(Cc2ccc3c(c2)OCO3)c2ccccc2c1=O,0.93,90.2,
Oc1nnc(Cc2ccc(Cl)cc2)c2ccccc12,,89.9,inhibition [3]: 16.3%; inhibition [6]: 76.3%; pD'2 [8]: 5.4
COc1ccc(Cc2nn(-c3ccccc3)c(=O)c3ccccc23)cc1OC,> 100,,
Cn1nc(Cc2ccccc2Cl)c2ccccc2c1=O,1.4,84,
CCn1nc(Cc2ccc(SC)cc2)c2ccccc2c1=O,> 100,,
COc1ccc(Cc2nnc(O)c3ccccc23)cc1OC,3.7,83.8,
COc1ccc(Cc2nn(C)c(=O)c3ccccc23)cc1,< 100,,Activity [9]: 61.6%
COc1ccc(CCc2cc(O)cc(OC)c2C(=O)N2CCCCC2)cc1,,,Activity [9]: 51%
CCCCn1nc(Cc2ccc(SC)cc2)c2ccccc2c1=O,> 100,,
COc1cc(Cc2nnc(O)c3ccccc23)cc(OC)c1OC,> 100,,Activity [9]: 34.3%
CSc1ccc(Cc2nn(C)c(=O)c3ccccc23)cc1,0.93,87.2,
COc1ccc(C(=O)C(=O)c2ccccc2C(=O)N2CCCCC2)cc1OC,,70,

Structure (SMILES),EC50 [1] [µM],Activity [2] [%],also measured
O=c1[nH]nc(Cc2ccccc2)c2ccccc12,≤ 10,53,
CSc1ccc(Cc2nn(-c3ccc(Br)cc3)c(=O)c3ccccc23)cc1,> 100,,
Oc1nnc(Cc2cccc3ccccc23)c2ccccc12,4.4,79.2,
C=CCn1nc(Cc2ccc(Cl)cc2)c2ccccc2c1=O,2.6,,inhibition [3]: 16.9%; EC50 [4]: 4.4 µM; inhibition [6]: 70.4%; pD'2 [8]: 5.4
O=c1c2ccccc2c(Cc2ccc(Cl)cc2)nn1-c1ccc([N+](=O)[O-])cc1,29,,
Cn1nc(Cc2ccc(Cl)c(Cl)c2)c2ccccc2c1=O,4.9,60.3,
Cn1nc(Cc2ccccc2)c2ccccc2c1=O,≤ 10,55.7,inhibition [3]: 36.6%; EC50 [4]: 1.5 µM; inhibition [6]: 98.8%; pD'2 [8]: 5.8
CCn1nc(Cc2ccc(OC)c(OC)c2)c2ccccc2c1=O,5.3,,
CCCCn1nc(Cc2ccc(Cl)cc2)c2ccccc2c1=O,> 100,,
Cn1nc(Cc2cccc3ccccc23)c2ccccc2c1=O,14,39.8,
COc1cc(Cc2nn(C)c(=O)c3ccccc23)cc(OC)c1OC,> 10,16.7,
COc1ccc(Cc2nn(C)c(=O)c3ccccc23)cc1OC,2.2,67.7,
CC(C)(C)n1nc(Cc2ccc(Cl)cc2)c2ccccc2c1=O,> 100,,
Oc1nnc(Cc2ccc(Cl)c(Cl)c2)c2ccccc12,≤ 10,53.8,
O=c1c2ccccc2c(Cc2ccc(Cl)cc2)nn1-c1ccc(Br)cc1,> 30,,
COc1ccc(Cc2nnc(O)c3ccccc23)cc1,> 10,,Activity [9]: 39.3%
Cn1nc(Cc2ccc3ccccc3c2)c2ccccc2c1=O,> 10,44.6,
OC1(Cc2ccc3c(c2)OCO3)c2ccccc2C2=NCCN21 (stereo unspecified),,47,
Oc1nnc(Cc2ccccc2Cl)c2ccccc12,1.9,76.3,
CSc1ccc(Cc2nnc(O)c3ccccc23)cc1,,66,
CSc1ccc(Cc2nn(C(C)(C)C)c(=O)c3ccccc23)cc1,> 100,,
Oc1nnc(Cc2ccc(Cl)cc2Cl)c2ccccc12,< 10,61.3,
COc1ccc(Cc2nn(C(C)(C)C)c(=O)c3ccccc23)cc1OC,10,,
O=c1[nH]nc(Cc2ccc(Cl)cc2)c2ccccc12,0.79,,EC50 [4]: 3.9 µM
Cn1nc(Cc2ccc(Cl)cc2Cl)c2ccccc2c1=O,1.2,80.7,
COc1ccc(Cc2nn(-c3ccc([N+](=O)[O-])cc3)c(=O)c3ccccc23)cc1OC,> 100,,

# Source: ChEMBL document CHEMBL1147016, “Vasorelaxant activity of phthalazinones and related compounds” (Bioorg Med Chem Lett, 2006)
